Measured values as given in ChEMBL document CHEMBL1833936, “7-azaindenoisoquinolines as topoisomerase I inhibitors and potential anticancer agents” (J Med Chem, 2011).
Values after ≈ are worked out from the molar mass of the structure shown. Active and inactive are the calls of the source. The rule behind the calls is not given here.

tested on: SF-539; assay: Cytotoxicity against human SF539 cells after 48 hrs by SRB assay; format: functional; conditions: SF-539, 48 h
Method in brief: (§1)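 NCI 60-cell-line screen. Cells incubated 48 h with five 10-fold dilutions starting at 100 μM, then stained with sulforhodamine B. Optical density relative to control plotted against log concentration.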

In order of falling GI50:
1. O=C1c2cccnc2-c2c1c1ccccc1c(=O)n2CCCn1ccnc1  5130 nM
2. COc1cc2c3c(n(CCCN(C)C)c(=O)c2cc1OC)-c1ncccc1C3=O  4070 nM
3. COc1cc2c3c(n(CCCNCCO)c(=O)c2cc1OC)-c1ncccc1C3=O  260 nM

tested on: MCF7; assay: Cytotoxicity against human MCF7 cells after 48 hrs by SRB assay; format: functional; conditions: MCF7, 48 h; method in brief: as §1

In order of falling GI50:
1. O=C1c2cccnc2-c2c1c1ccccc1c(=O)n2CCCn1ccnc1  3390 nM
2. CN(C)CCCn1c2c(c3ccccc3c1=O)C(=O)c1ccccc1-2  550 nM
3. COc1cc2c3c(n(CCCN(C)C)c(=O)c2cc1OC)-c1ncccc1C3=O  440 nM
4. CN(C)CCCn1c2c(c3ccc([N+](=O)[O-])cc3c1=O)C(=O)c1ccccc1-2  240 nM
5. COc1cc2c3c(n(CCCNCCO)c(=O)c2cc1OC)-c1ncccc1C3=O  74 nM
6. CC[C@@]1(O)C(=O)OCc2c1cc1n(c2=O)Cc2cc3ccccc3nc2-1 [CAMPTOTHECIN]  13 nM

tested on: UACC-62; assay: Cytotoxicity against human UACC62 cells after 48 hrs by SRB assay; format: functional; conditions: UACC-62, 48 h; method in brief: as §1

In order of rising GI50:
1. COc1cc2c3c(n(CCCNCCO)c(=O)c2cc1OC)-c1ncccc1C3=O  120 nM
2. COc1cc2c3c(n(CCCN(C)C)c(=O)c2cc1OC)-c1ncccc1C3=O  13200 nM
3. O=C1c2cccnc2-c2c1c1ccccc1c(=O)n2CCCn1ccnc1  35500 nM

tested on: HOP-62; assay: Cytotoxicity against human HOP62 cells after 48 hrs by SRB assay; format: functional; conditions: HOP-62, 48 h; method in brief: as §1

In order of rising GI50:
1. COc1cc2c3c(n(CCCNCCO)c(=O)c2cc1OC)-c1ncccc1C3=O  300 nM
2. COc1cc2c3c(n(CCCN(C)C)c(=O)c2cc1OC)-c1ncccc1C3=O  3390 nM
3. O=C1c2cccnc2-c2c1c1ccccc1c(=O)n2CCCn1ccnc1  7240 nM

tested on: not listed separately; assay: Aqueous solubility at pH 7.5 after 24 hrs by HPLC; format: physicochemical; conditions: not given
Method in brief: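 Solid sample (4–10 mg) shaken in 1 M Tris buffer pH 7.5 for 24 h at 25 °C, then centrifuged and supernatant filtered. Supernatant analysed by reverse-phase C18 HPLC eluting methanol (1% TFA)/water 90:10. Concentration from one-point calibration against buffer solutions of known concentration.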

In order of falling solubility at 24 h:
1. COc1cc2c3c(n(CCCN(C)C)c(=O)c2cc1OC)-c1ncccc1C3=O  100 mM (≈ 39.3 mg/mL)
2. CN(C)CCCn1c2c(c3ccccc3c1=O)C(=O)c1ccccc1-2  0.28 mM (≈ 0.0931 mg/mL)

tested on: SN12C; assay: Cytotoxicity against human SN12C cells after 48 hrs by SRB assay; format: functional; conditions: not given; method in brief: as §1

In order of rising GI50:
1. COc1cc2c3c(n(CCCNCCO)c(=O)c2cc1OC)-c1ncccc1C3=O  230 nM
2. COc1cc2c3c(n(CCCN(C)C)c(=O)c2cc1OC)-c1ncccc1C3=O  3160 nM
3. O=C1c2cccnc2-c2c1c1ccccc1c(=O)n2CCCn1ccnc1  3720 nM

target: T1, DNA topoisomerase 1 (Homo sapiens) (UniProt P11387); assay: Inhibition of human topoisomerase 1 assessed as inhibition of radiolabeled DNA fragment cleavage 0.1 to 100 uM after 20 mins by gel-based phosphoimaging relative to control; conditions: not given
T1 sequence (whole entry): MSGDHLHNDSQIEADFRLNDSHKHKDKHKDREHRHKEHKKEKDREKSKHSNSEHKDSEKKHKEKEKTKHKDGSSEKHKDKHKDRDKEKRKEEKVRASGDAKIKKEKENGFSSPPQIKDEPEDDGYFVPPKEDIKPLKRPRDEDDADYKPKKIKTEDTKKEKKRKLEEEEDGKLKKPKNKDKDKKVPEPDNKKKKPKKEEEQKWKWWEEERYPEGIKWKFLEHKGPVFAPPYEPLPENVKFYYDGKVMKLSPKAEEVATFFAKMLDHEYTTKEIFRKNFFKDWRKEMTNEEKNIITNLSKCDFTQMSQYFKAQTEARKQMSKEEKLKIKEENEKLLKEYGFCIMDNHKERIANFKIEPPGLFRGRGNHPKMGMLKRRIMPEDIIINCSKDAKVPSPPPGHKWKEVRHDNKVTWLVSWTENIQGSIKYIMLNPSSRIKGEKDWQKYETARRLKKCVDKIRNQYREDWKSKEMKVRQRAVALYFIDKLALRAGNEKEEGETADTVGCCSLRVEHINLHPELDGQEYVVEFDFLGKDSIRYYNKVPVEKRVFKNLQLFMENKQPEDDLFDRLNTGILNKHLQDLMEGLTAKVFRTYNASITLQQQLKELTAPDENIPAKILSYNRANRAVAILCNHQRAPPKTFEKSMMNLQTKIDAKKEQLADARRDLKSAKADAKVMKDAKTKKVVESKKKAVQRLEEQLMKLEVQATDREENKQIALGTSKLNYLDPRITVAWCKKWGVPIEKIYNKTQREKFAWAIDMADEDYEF
Method in brief: (§2)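 Human recombinant Top1 purified from baculovirus. About 2 nM 117-bp DNA substrate, 3′-end-labeled with [α-32P]-dGTP by Klenow fill-in. Stopped with 0.5% SDS and formamide loading dye; 20% denaturing PAGE, phosphoimager. Tested at 0.1, 1, 10 and 100 μM.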

In the case of O=C1c2cccnc2-c2c1c1ccc([N+](=O)[O-])cc1c(=O)n2CCCN1CCOCC1, the inhibition is reported as “Active”.
With COc1cc2c3c(n(CCCn4ccnc4)c(=O)c2cc1OC)-c1ncccc1C3=O the inhibition was “Active”.
In the case of CN(C)CCCn1c2c(c3ccccc3c1=O)C(=O)c1ccccc1-2, the inhibition is reported as “Active”.
For CN(C)CCCn1c2c(c3ccc([N+](=O)[O-])cc3c1=O)C(=O)c1ccccc1-2, the inhibition was “Active”.
In the case of COc1cc2c3c(n(CCCN(C)C)c(=O)c2cc1OC)-c1ncccc1C3=O, the inhibition is reported as “Active”.
With COc1cc2c3c(n(CCCNCCO)c(=O)c2cc1OC)-c1ncccc1C3=O the inhibition was “Active”.
With O=C1c2cccnc2-c2c1c1ccccc1c(=O)n2CCCn1ccnc1 the inhibition was “Active”.

target: T1, DNA topoisomerase 1 (Homo sapiens); assay: Inhibition of human topoisomerase 1 assessed as inhibition of radiolabeled DNA fragment cleavage up to 100 uM after 20 mins by gel-based phosphoimaging relative to control; conditions: not given; method in brief: as §2

With COc1cc2c3c(n(CCCn4ccnc4)c(=O)c2cc1OC)-c1ncccc1C3=O the inhibition was “Active”.

tested on: OVCAR-3; assay: Cytotoxicity against human OVCAR3 cells after 48 hrs by SRB assay; format: functional; conditions: OVCAR-3, 48 h; method in brief: as §1

In order of rising GI50:
1. COc1cc2c3c(n(CCCNCCO)c(=O)c2cc1OC)-c1ncccc1C3=O  340 nM
2. CN(C)CCCn1c2c(c3ccccc3c1=O)C(=O)c1ccccc1-2  1660 nM
3. COc1cc2c3c(n(CCCN(C)C)c(=O)c2cc1OC)-c1ncccc1C3=O  3550 nM
4. O=C1c2cccnc2-c2c1c1ccccc1c(=O)n2CCCn1ccnc1  8710 nM
5. CN(C)CCCn1c2c(c3ccc([N+](=O)[O-])cc3c1=O)C(=O)c1ccccc1-2  32400 nM

tested on: HCT-116; assay: Cytotoxicity against human HCT116 cells after 48 hrs by SRB assay; format: functional; conditions: HCT-116, 48 h; method in brief: as §1

In order of falling GI50:
1. COc1cc2c3c(n(CCCN(C)C)c(=O)c2cc1OC)-c1ncccc1C3=O  1580 nM
2. O=C1c2cccnc2-c2c1c1ccccc1c(=O)n2CCCn1ccnc1  1200 nM
3. COc1cc2c3c(n(CCCNCCO)c(=O)c2cc1OC)-c1ncccc1C3=O  150 nM

target: T1, DNA topoisomerase 1 (Homo sapiens); assay: Inhibition of human topoisomerase 1-mediated DNA relaxation assessed as DNA intercalation at compound concentration above 3 uM after 30 mins by gel electrophoresis relative to control; conditions: not given
Method in brief: (§3)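 Two-step unwinding assay. SV40 DNA first fully relaxed with excess Top1 for 15 min at 37 °C without drug. Relaxed DNA then incubated 30 min at 37 °C with drug at 1, 3, 10, 30 or 100 μM. Control was a further 30 min incubation at 37 °C without drug. Products resolved on gel.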

In the case of COc1cc2c3c(n(CCCN(C)C)c(=O)c2cc1OC)-c1ncccc1C3=O, the Activity is reported as “Dose-dependent effect”.

target: T1, DNA topoisomerase 1 (Homo sapiens); assay: Inhibition of human topoisomerase 1 assessed as inhibition of radiolabeled DNA fragment cleavage after 20 mins by gel-based phosphoimaging relative to control; conditions: not given; method in brief: as §2

With COc1cc2c3c(n(CCCn4ccnc4)c(=O)c2cc1OC)-c1ncccc1C3=O the inhibition was “Dose-dependent effect”.

tested on: DU-145; assay: Cytotoxicity against human DU145 cells after 48 hrs by SRB assay; format: functional; conditions: DU-145, 48 h; method in brief: as §1

In order of falling GI50:
1. O=C1c2cccnc2-c2c1c1ccccc1c(=O)n2CCCn1ccnc1  2880 nM
2. COc1cc2c3c(n(CCCN(C)C)c(=O)c2cc1OC)-c1ncccc1C3=O  1700 nM
3. COc1cc2c3c(n(CCCNCCO)c(=O)c2cc1OC)-c1ncccc1C3=O  320 nM

target: T1, DNA topoisomerase 1 (Homo sapiens); assay: Inhibition of human topoisomerase 1-mediated DNA relaxation assessed as DNA intercalation at 100 uM after 30 mins by gel electrophoresis relative to control; conditions: not given; method in brief: as §3

For COc1cc2c3c(n(CCCN(C)C)c(=O)c2cc1OC)-c1ncccc1C3=O, the Activity was “Active”.
